Reference: ChEMBL document CHEMBL3872205, “Design, synthesis and evaluation of novel potent angiotensin II receptor 1 antagonists” (Eur J Med Chem, 2016)

Assays:
[1] = MRT (0 to 72 hrs) in Wistar rat spleen at 10 mg/kg, po by HPLC analysis; format: ADME, organism-based
How it was run: (§1)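 Male Wistar rats (180 ± 20 g) received a single oral dose of 10, 15 or 30 mg/kg. Tissues were collected at 0, 0.5, 1, 2, 4, 6, 8, 12, 24, 48 and 72 h (n = 6 per point). Samples of 0.25 g were rinsed, then homogenized in saline (0.25 g/1 mL) and centrifuged at 10,000 × g. Supernatant was methanol-extracted, dried under nitrogen at 50 °C and reconstituted in methanol. Analysis was by C18 HPLC (acetonitrile 60% / water 40%, 1.0 mL/min).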

[2] = Half life in Wistar rat brain at 10 mg/kg, po by HPLC analysis; format: ADME, organism-based
How it was run: (§2)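 Tissue distribution in male Wistar rats given oral 10, 15 or 30 mg/kg; heart, liver, spleen, lung, kidney and brain collected predose and 0.5–72 h post-dose (n = 6 per time). Tissue rinsed in saline, homogenised 0.25 g/1 mL saline, methanol extraction, dried under nitrogen, reconstituted in methanol. Analysis by reverse-phase C18 HPLC, acetonitrile/water 60:40, 1.0 mL/min, ambient temperature.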

[3] = MRT (0 to infinity) in Wistar rat lung at 30 mg/kg, po by HPLC analysis; format: ADME, organism-based; how it was run: as §1
[4] = Toxicity in ICR mouse assessed as mortality at 2929.69 mg/kg, ig after 2 weeks; format: organism-based; details: in vivo, po
[5] = AUC (0 to 72 hrs) in Wistar rat spleen at 30 mg/kg, po by HPLC analysis; format: ADME, organism-based; set-up: dose 30 mg/kg, time < 72 hr, route oral
How it was run: (§3)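 Wistar rats (180 ± 20 g) were dosed orally at 10, 15 or 30 mg/kg. Heart, liver, spleen, lung, kidney and brain were collected at 0–72 h (n = 6 per point). Tissue was rinsed, blotted and homogenized in saline (0.25 g/1 mL), then spun at 10,000 × g. Supernatant was methanol-extracted, dried under nitrogen at 50 °C, reconstituted in methanol and run on C18 HPLC (acetonitrile 60%/water 40%, 1.0 mL/min).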

[6] = Cmax in Wistar rat spleen at 30 mg/kg, po by HPLC analysis; format: ADME, organism-based; set-up: dose 30 mg/kg, route oral; how it was run: as §2
[7] = MRT (0 to 72 hrs) in Wistar rat brain at 10 mg/kg, po by HPLC analysis; format: ADME, organism-based; how it was run: as §2
[8] = Cmax in Wistar rat spleen at 15 mg/kg, po by HPLC analysis; format: ADME, organism-based; set-up: dose 15 mg/kg, route oral; how it was run: as §2
[9] = MRT (0 to 72 hrs) in Wistar rat kidney at 30 mg/kg, po by HPLC analysis; format: ADME, organism-based; how it was run: as §2
[10] = AUC (0 to 72 hrs) in Wistar rat plasma at 15 mg/kg, po by HPLC analysis; format: ADME, organism-based; set-up: dose 15 mg/kg, time < 72 hr, route oral
How it was run: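 Male Wistar rats (180 ± 20 g, n = 6 per group) got one oral dose. Heparinized blood was taken by retro-orbital puncture before dosing and at 0.5–72 h. Plasma was spun at 4000 × g, 4 °C, 10 min, spiked with internal standard and protein-precipitated with acetonitrile. Analysis was reverse-phase C18 HPLC (0.02 mol/L KH2PO4 55%/acetonitrile 45%, 1.0 mL/min). Calibration used 0.1–10 µg/mL, peak-height ratio, weighting concentration^-2.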

[11] = MRT (0 to infinity) in Wistar rat liver at 15 mg/kg, po by HPLC analysis; format: ADME, organism-based; how it was run: as §1
[12] = AUC (0 to 72 hrs) in Wistar rat kidney at 30 mg/kg, po by HPLC analysis; format: ADME, organism-based; set-up: time < 72 hr, dose 30 mg/kg, route oral; how it was run: as §3
[13] = Half life in Wistar rat spleen at 15 mg/kg, po by HPLC analysis; format: ADME, organism-based; how it was run: as §2

Work on `CCCCC1=NC2(CCCC2)C(=O)N1Cc1ccc2c(ccn2-c2ccccc2-c2nnn[nH]2)c1` yielded an MRT last [1] of 20.2 h, a half-life [2] of 2.73 h and an MRT inf [3] of 4.1 h. The mortality at 336 h [4] was 100%, the AUC(0-t) at 72 h [5] was 18900 ng·h/mL and the Cmax [6] was 1880 ng/mL. For the same molecule, the MRT last [7] was 8.1 h, the Cmax [8] was 2360 ng/mL and the MRT last [9] was 24.9 h. It also gave an AUC(0-t) at 72 h [10] of 26500 ng·h/mL, an MRT inf [11] of 4.77 h and an AUC(0-t) at 72 h [12] of 22400 ng·h/mL. For the same molecule, the half-life [13] was 7.57 h.
